In ChEMBL document CHEMBL1667823, “Design and synthesis of 4-arylpiperidinyl amide and N-arylpiperdin-3-yl-cyclopropane carboxamide derivatives as novel melatonin receptor ligands” (Bioorg Med Chem Lett, 2011):

Experiments:
[1] = Binding affinity to rat MT2 receptor expressed in CHO-Galpha16 cells assessed as Ca2+ mobilization after 20 mins by FLIPR assay; format: cell-based
Procedure, shortened: (§1)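 CHO-Galpha16 cells expressing rat MT1 or MT2, plated 24 h ahead, loaded with Fluo4-AM (1.5 final) plus pluronic acid in HBSS/20 mM HEPES/0.1% BSA pH 7.4 with 2.5 mM probenecid, 1 h at 37 °C, then washed. Ca2+ read by FLIPR. Agonist mode: 15 s baseline, compound added, 3 min read. Antagonist mode: compound preincubated 20 min at room temperature, then melatonin at EC80, 3 min read.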

[2] = tested on: CHO-Galpha16; experiment: Intrinsic activity at rat MT1 receptor expressed in CHO-Galpha16 cells assessed as Ca2+ mobilization after 20 mins by FLIPR assay relative to ramelteon; format: cell-based; procedure, shortened: as §1
[3] = Displacement of [3H]melatonin from rat MT1 receptor expressed in CHO-Galpha16 cells; format: cell-based
Procedure, shortened: (§2)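 Rat MT1 or MT2 membranes from CHO-Galpha16 cells incubated with [3H]-melatonin (0.5 nM final, 80 Ci/mmol) in 50 mM Tris/HCl pH 7.4, 5 mM MgCl2. Nonspecific binding defined with excess melatonin. Stopped by rapid GF/B filtration with five ice-cold washes. Ki from IC50 via Cheng–Prusoff.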

[4] = Displacement of [3H]melatonin from rat MT2 receptor expressed in CHO-Galpha16 cells; format: cell-based; procedure, shortened: as §2
[5] = organism: Rattus norvegicus; experiment: Intrinsic activity at rat MT2 receptor expressed in CHO-Galpha16 cells assessed as Ca2+ mobilization after 20 mins by FLIPR assay relative to agomelatine; format: cell-based; procedure, shortened: as §1
[6] = tested on: CHO-Galpha16; experiment: Inhibition of rat MT2 receptor expressed in CHO-Galpha16 cells relative to control; format: cell-based; details: dose or concentration not given here; procedure, shortened: as §1
[7] = Binding affinity to rat MT1 receptor expressed in CHO-Galpha16 cells assessed as Ca2+ mobilization after 20 mins by FLIPR assay; format: cell-based; procedure, shortened: as §1
[8] = tested on: CHO-Galpha16; experiment: Inhibition of rat MT1 receptor expressed in CHO-Galpha16 cells relative to control; format: cell-based; set-up: concentration or dose not given beside the values; details: dose or concentration not given here; procedure, shortened: as §1
[9] = organism: Rattus norvegicus; experiment: (§3) Ratio of Ki for rat MT1 to Ki for rat MT2; procedure, shortened: as §2
[10] = tested on: Liver microsomes; experiment: Intrinsic clearance in human liver microsome at 1 uM by LC/MS analysis; format: ADME
Procedure, shortened: (§4)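 Compound at 1 µM incubated with liver microsomes (0.5 mg/mL protein) and an NADPH-regenerating system, sampled at 0, 5, 15, 30 and 60 min. Quenched, centrifuged supernatants analysed by LC/MS for remaining parent to estimate T1/2.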

[11] = Drug level in rat brain at 10 mg/kg, ip after 1 hr; format: ADME, organism-based; set-up: dose 10 mg/kg, route intraperitoneal; details: read-out: Drug uptake
Procedure, shortened: (§5)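 Rats dosed 10 mg/kg IP, with brain and plasma concentrations taken at 1 h. Vehicle varied: 20% HP-bCD, 15% Solutol, or 10% DMSO with 2.5% PEG400 in 15% Solutol. B/P is the brain-to-plasma concentration ratio.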

[12] = Ratio of drug level in rat brain to plasma at 10 mg/kg, ip after 1 hr; format: ADME, organism-based; set-up: dose 10 mg/kg, route intraperitoneal; procedure, shortened: as §5
[13] = tested on: Liver microsomes; experiment: Intrinsic clearance in rat liver microsome at 1 uM by LC/MS analysis; format: ADME; procedure, shortened: as §4
[14] = Drug level in rat plasma at 10 mg/kg, ip after 1 hr; format: ADME, organism-based; set-up: dose 10 mg/kg, route intraperitoneal; details: read-out: Drug uptake; procedure, shortened: as §5
[15] = as §3; procedure, shortened: as §2
[16] = Agonist activity at human MT1 receptor; format: functional
[17] = Agonist activity at human MT2 receptor; format: functional

EC50 [1] [nM] | EC50 [7] [nM] | SMILES | Intrinsic activity [2] [%] | Ki [3] [nM] | Ki [4] [nM] | Intrinsic activity [5] [%] | also measured
1.1 | 0.56 | COc1ccc2[nH]cc(CCNC(C)=O)c2c1 [MELATONIN] | 97 | 0.99 | 0.58 | 97 | 
200 | 380 | COc1cccc(C2CCN(C(=O)C3CCC3)CC2)c1 | 52 | 140 | 67 | 62 | 
140 | 610 | COc1cccc(C2CCN(C(=O)[C@H]3C[C@@H]3C)CC2)c1 | 19 | 150 | 35 | 65 | 
19 | 98 | COc1cccc(C2CCN(C(=O)C(C)C)CC2)c1 | 87 | 160 | 31 | 76 | 
1800 | 1700 | COc1cccc(C2CCN(C(=O)CC(C)C)CC2)c1 | 39 |  |  | 35 | 
42 | 1300 | CCC(=O)N1CCC(c2cccc(OC)c2)CC1 | 31 | 810 | 150 | 66 | 
3600 | > 10000 | O=C(C1CC1)N1CCC(c2cccc(O)c2)CC1 | 96 |  |  | 23 | 
1.4 | 2.1 | COc1ccc2cccc(CCNC(C)=O)c2c1 [AGOMELATINE] | 94 | 1.2 | 0.14 | 100 | clearance [10]: 361 µL/min/mg; concentration at 1 h [11]: 1030 nM; Kp at 1 h [12]: 1.5; clearance [13]: 144 µL/min/mg; concentration at 1 h [14]: 700 nM
> 10000 | > 10000 | COc1ccccc1C1CCN(C(=O)C2CC2)CC1 | 2 |  |  | 3 | 
3400 | 1700 | COc1ccc(C2CCN(C(C)=O)CC2)cc1 | 34 | 4700 | 360 | 140 | 
> 10000 | > 10000 | CC(C)Oc1cccc(C2CCN(C(=O)C3CC3)CC2)c1 | 9 |  |  | 10 | 
110 | 210 | COc1cccc(C2CCN(C(=O)C3CCCC3)CC2)c1 | 67 |  |  | 74 | 

More lines, now with the values behind:

SMILES | EC50 [1] [nM] | EC50 [7] [nM] | Intrinsic activity [2] [%] | Ki [3] [nM] | Ki [4] [nM] | Intrinsic activity [5] [%] | also measured
COc1cccc(N2CCC[C@@H](NC(=O)C3CC3)C2)c1 | 93 | 3500 | 30 | 1000 | 95 | 23 | IC50 [4]: 10 nM; inhibition [6]: 97%
COc1cccc(C2CCN(C(C)=O)CC2)c1 | > 10000 | > 10000 | 6 |  |  | 19 | 
COc1cc(N2CCC[C@@H](NC(=O)C3CC3)C2)ccc1Cl | > 10000 | > 10000 | 19 | 130 | 31 | 23 | inhibition [8]: 94%; IC50 [3]: 440 nM; IC50 [4]: 24 nM; Ratio Ki [9]: 4; inhibition [6]: 98%
COc1cccc(C2CCN(C(=O)C3CCCCC3)CC2)c1 | 2800 | 7500 | 42 |  |  | 36 | 
CCC(CC)C(=O)N1CCC(c2cccc(OC)c2)CC1 | 790 | 2300 | 32 |  |  | 35 | 
O=C(N[C@H]1CCCN(c2cccc(OCCO)c2)C1)C1CC1 | > 10000 | > 10000 | 3 | 610 | 150 | 12 | inhibition [8]: 91%; IC50 [3]: 930 nM; IC50 [4]: 31 nM; inhibition [6]: 94%
O=C(N[C@H]1CCCN(c2cccc(OC(F)(F)F)c2)C1)C1CC1 | 12 | > 10000 | 1 | 190 | 66 | 53 | inhibition [8]: 95%; IC50 [3]: 2100 nM
COc1cccc(-c2cccc(NC(=O)C3CC3)n2)c1 | 1200 | > 10000 | 15 | 1500 | 83 | 57 | inhibition [8]: 41%; IC50 [3]: 3800 nM
Cc1cccc(C2CCN(C(=O)C3CC3)CC2)c1 | > 10000 | > 10000 | 0.4 |  |  | 15 | 
COc1cccc(N2CCC[C@H](NC(=O)C3CC3)C2)c1 | 6.2 | 3.9 | 77 | 9.9 | 2.7 | 74 | clearance [10]: 28 µL/min/mg; concentration at 1 h [11]: 180 nM; Kp at 1 h [12]: 0.2; clearance [13]: 616 µL/min/mg; concentration at 1 h [14]: 730 nM
COc1cccc(C2CCN(C(=O)C3CC3(C)C)CC2)c1 (stereo unspecified) | 147 | 640 | 33 |  |  | 30 | 
COc1cc(N2CCC[C@H](NC(=O)C3CC3)C2)ccc1Cl | 2.3 | 0.74 | 73 | 1.2 | 2.1 | 65 | clearance [10]: 45 µL/min/mg; clearance [13]: 199 µL/min/mg
COc1cccc(N2CC(NC(=O)C3CC3)Cc3ccccc32)c1 (racemic) | 50 | 170 | 84 | 75 | 6.7 | 35 | 
COc1cccc(C2CCN(C(=O)c3ccccc3)CC2)c1 | 4400 | > 10000 | 12 | 650 | 110 | 60 | 
CCC(=O)NCC[C@@H]1CCc2ccc3c(c21)CCO3 [RAMELTEON] | 0.89 | 3.1 | 100 | 2 | 0.03 | 95 | clearance [10]: 47 µL/min/mg; concentration at 1 h [11]: 390 nM; Kp at 1 h [12]: 0.7; clearance [13]: 60 µL/min/mg; concentration at 1 h [14]: 580 nM
COc1cccc(N2CCCC(NC(=O)C3CC3)C2)c1 (racemic) | 2.9 | 9.7 | 85 | 15 | 2.7 | 99 | IC50 [3]: > 10000 nM; IC50 [4]: > 10000 nM; Ki ratio (MT1/MT2) [15]: 5.6
COc1cccc(C2CCN(C(=O)C3CC3)CC2)c1 | 9.5 | 65 | 41 | 40 | 10 | 74 | clearance [10]: 29 µL/min/mg; concentration at 1 h [11]: 540 nM; Ratio Ki [9]: 4; Kp at 1 h [12]: 1.4; clearance [13]: 91 µL/min/mg; concentration at 1 h [14]: 390 nM
O=C(N[C@H]1CCCN(c2cccc(OC(F)F)c2)C1)C1CC1 | 4.2 | 390 | 21 | 410 | 44 | 57 | clearance [10]: 48 µL/min/mg; inhibition [8]: 96%; IC50 [3]: 870 nM; clearance [13]: 485 µL/min/mg
COc1ccc(C2CCN(C(=O)C3CC3)CC2)cc1 | 5000 | > 10000 | 58 | 1100 | 870 | 94 | 
CCOc1cccc(C2CCN(C(=O)C3CC3)CC2)c1 |  |  |  | 5700 | 4100 |  | 
CCCC(=O)N[C@H]1CCN(c2cccc(OC)c2)C1 |  |  |  |  |  |  | Ki [16]: 3.7 nM; Ki [17]: 2.6 nM
COc1cccc(N2CCCC2CNC(=O)C2CC2)c1 (racemic) | 2.5 | 18 | 89 | 21 | 3.3 | 98 | 
